Assay results collected from several papers.
Lines come from different studies, so protocols differ.
Effect on: cell growth or viability

| SMILES | cell line | method | time | IC50 |
| --- | --- | --- | --- | --- |
| Cc1nc(Nc2ncc(C(=O)Nc3c(C)cccc3Cl)s2)cc(N2CC[C@H](O)C2)n1 | Raji | ATP luminescence | 72 h | > 10000 nM |
| O=C1CCC(N2C(=O)c3cccc4c(Cn5cc(C6CCNCC6)nn5)ccc2c34)C(=O)N1 (stereo not shown) | NCI-H929 |  |  | 6.21 nM |
| CCCc1cc2cc(-n3nc(C)c4c3CC(C)(C)CC4=O)cc(N3CCC(O)CC3)c2c(=O)[nH]1 | SK-OV-3 | MTS |  | 2980 nM |
| CN1CCC(NC2CCc3[nH]c4c(C(N)=O)ccc(-c5ccccc5Cl)c4c3C2)CC1 (stereo not shown) | DOHH-2 |  | 96 h | 24.7 nM |
| O=C1CCC(N2C(=O)c3cccc4c(Cc5cnn(C6CCNCC6)c5)ccc2c34)C(=O)N1 (stereo not shown) | NCI-H929 |  |  | 0.16 nM |
| COc1cccc(NC(=O)Nc2nc3cc(-c4ccc5ncn(CC(=O)N6CCOCC6)c(=O)c5c4)ccc3s2)c1 | PC-9 | MTT | 72 h | > 20000 nM |
| O=C1CC[C@H](N2C(=O)c3cccc4c(Cc5ccc(CN6CCOCC6)cc5)ccc2c34)C(=O)N1 | NCI-H929 |  |  | 0.06 nM |
| O=C(NO)c1ccc(Cn2cnc3c(Nc4ccc(Br)cc4F)ncnc32)cc1 | Raji | MTT | 72 h | 230 nM |
| CCNC(=O)Nc1nc2cc(-c3ccc4ncn(Cc5ccccc5)c(=O)c4c3)ccc2s1 | PC-9 | MTT | 72 h | > 20000 nM |
| CC(C)(O)C(=O)N1CCC(n2cc(Cc3ccc4c5c(cccc35)C(=O)N4C3CCC(=O)NC3=O)cn2)CC1 (stereo not shown) | NCI-H929 |  |  | 0.19 nM |
| CN(C)CCn1cnc2ccc(-c3ccc4sc(NC(=O)Nc5ccc(F)cc5)nc4c3)cc2c1=O | PC-9 | MTT | 72 h | 4870 nM |
| O=C1CCC(N2C(=O)c3cccc4c(Cc5ccc(CN6CCNCC6)cc5)ccc2c34)C(=O)N1 (stereo not shown) | NCI-H929 |  |  | 0.73 nM |
| Nc1ccccc1NC(=O)c1ccc(Cn2cnc3c(Nc4ccc(Br)cc4F)ncnc32)cc1 | Raji | MTT | 72 h | 120 nM |
| CCCC(=O)Nc1nc2cc(-c3ccc4ncn(Cc5ccccc5)c(=O)c4c3)ccc2s1 | PC-9 | MTT | 72 h | > 20000 nM |
| COc1ccc(Nc2ncnc3c2ncn3Cc2ccc(C(=O)NO)cc2)cc1 | Raji | MTT | 72 h | 430 nM |
| COc1cccc(NC(=O)Nc2nc3cc(-c4ccc5ncn(CCN6CCOCC6)c(=O)c5c4)ccc3s2)c1 | PC-9 | MTT | 72 h | > 20000 nM |
| O=C(NO)c1ccc(Cn2cnc3c(Nc4cccc([N+](=O)[O-])c4)ncnc32)cc1 | Raji | MTT | 72 h | 300 nM |
| O=C1CCC(N2Cc3c(OCc4ccc(CN5CCNCC5)cc4)cccc3C2=O)C(=O)N1 (stereo not shown) | NCI-H929 |  |  | 20.4 nM |
| O=C(Nc1ccc(Br)cc1)Nc1nc2cc(-c3ccc4ncn(Cc5ccccc5)c(=O)c4c3)ccc2s1 | PC-9 | MTT | 72 h | > 20000 nM |
